pIC50: −log10 of the molar value. Active and inactive are the calls of the source. The rule behind the calls is not given here.
Experiments:
CaSki (Homo sapiens) = test: Cytotoxicity against CaSki transformed human cervical carcinoma cells after 48 hrs by XTT assay
HeLa [1] = test: Cytotoxicity against HPV18 transformed human HeLa cells after 48 hrs by XTT assay; type: functional, cell-based
Procedure, shortened: (§1)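 ATCC lines grown in DMEM with 10% FBS, penicillin/streptomycin, 5% CO2; 1,000 cells/well exposed to compound (HeLa and CaSki tested over 100 to 0.01 µM). After treatment, XTT labeling mixture for 4 h, absorbance at 450 nm. Triplicate runs; IC50 is the average of three independent determinations.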

[2] = Inhibition of trypsin-like activity of 20S proteasome isolated from human LCL after 30 mins by fluorimetric analysis
Procedure, shortened: (§2)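 Semipurified proteasome from lymphoblastoid cells: glass-bead lysis in Tris pH 7.5/MgCl2/DTT/2 mM ATP/sucrose buffer, differential and 100,000g ultracentrifugation. Preincubated with inhibitor 30 min at 37°C, then 45 min at 37°C with Suc-LLVY-AMC (chymotrypsin-like), Boc-LRR-AMC (trypsin-like) or Ac-YVAD-AMC (caspase/PGPH-like) in 50 mM Tris pH 7.5, 5 mM MgCl2, 1 mM DTT. Quenched with 1% SDS; ex 380/em 440 nm; percent inhibition versus untreated.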

[3] = Inhibition of chymotrypsin-like activity of 20S proteasome isolated from human LCL after 30 mins by fluorimetric analysis
Procedure, shortened: as §2

HeLa [4] = test: Increase of polyubiquitinated accumulation in human HeLa cells at 10 uM after 8 hrs by immunoblotting; type: functional, cell-based
Procedure, shortened: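 HeLa cells treated 8 h with or without compound, then lysates immunoblotted for poly-ubiquitinated proteins; β-actin antibody to confirm equal loading; bortezomib positive control.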

[5] = Inhibition of PGPH-like activity of 20S proteasome isolated from human LCL after 30 mins by fluorimetric analysis
Procedure, shortened: as §2

HeLa [6] = test: Inhibition of proteasome activity in human HeLa cells assessed as induction of ubiquitinG76V-FL reporter level at 5 nM after 8 hrs by luciferase assay; conditions: 1 µM, in the assay text read “at 1 µM” for “at 5 nM”
Procedure, shortened: (§3)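 HeLa transiently transfected with Ub(G76V)4-FL or CMV-FL control, replated 24 h later at 1×10^4 cells/well, drug added after 18 h attachment. Luciferase measured in cell lysate, RLU expressed as % of control; SE from three independent experiments.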

HeLa [7] = test: Inhibition of proteasome activity in human HeLa cells assessed as induction of ubiquitinG76V-FL reporter level at 1 uM after 8 hrs by luciferase assay
Procedure, shortened: as §3

[8] = Inhibition of calpain up to 50 uM by fluorometric analysis
[9] = Cytotoxicity against human keratinocytes assessed as effect on cell viability at 1.6 to 25 uM after 48 hrs by XTT assay; type: cell-based; conditions: keratinocyte
Procedure, shortened: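 Primary keratinocytes cultured in defined Keratinocyte-SFM, treated 48 h at the indicated concentrations, 1,000 cells/well. XTT reagent for 4 h, absorbance at 450 nm; viability plotted as fraction of untreated control cultures; triplicate.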

ME-180 = test: Cytotoxicity against HPV58 transformed human ME180 cells after 48 hrs by XTT assay; type: functional, cell-based
Procedure, shortened: as §1

[10] = target: Cathepsin D (Homo sapiens) (UniProt P07339); test: Inhibition of cathepsin D up to 50 uM by fluorometric analysis
Chain of Cathepsin D (Homo sapiens) (P07339 65-162 limits assumed): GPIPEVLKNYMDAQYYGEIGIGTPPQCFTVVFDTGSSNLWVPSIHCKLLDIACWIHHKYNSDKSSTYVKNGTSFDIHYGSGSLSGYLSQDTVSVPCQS
Chain of Cathepsin D (Homo sapiens) (P07339 169-412 limits assumed): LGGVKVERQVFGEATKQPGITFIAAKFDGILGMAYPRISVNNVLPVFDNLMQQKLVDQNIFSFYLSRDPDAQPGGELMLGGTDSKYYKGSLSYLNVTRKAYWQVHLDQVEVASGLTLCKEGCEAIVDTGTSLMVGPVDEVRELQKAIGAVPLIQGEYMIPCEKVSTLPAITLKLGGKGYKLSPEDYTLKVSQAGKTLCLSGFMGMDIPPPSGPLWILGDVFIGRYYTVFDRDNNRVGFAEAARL

SiHa = test: Cytotoxicity against HPV16 transformed human SiHa cells after 48 hrs by XTT assay; type: functional, cell-based
Procedure, shortened: as §1

SMILES | pIC50 (CaSki (Homo sapiens)) | pIC50 (HeLa [1]) | Activity (HeLa [4]) | other results
NCCCC[C@H](NC(=O)N1C/C(=C\c2ccc(Cl)c(Cl)c2)C(=O)/C(=C/c2ccc(Cl)c(Cl)c2)C1)C(=O)O | < 4.30 | < 4.30 |  | 
CC(C)C[C@H](NC(=O)N1C/C(=C\c2ccc(Cl)c(Cl)c2)C(=O)/C(=C/c2ccc(Cl)c(Cl)c2)C1)C(=O)O | 4.70 | 5.00 | Active | pIC50 [2]: < 5.00; pIC50 [3]: 5.03; pIC50 [5]: < 5.00
O=C(O)CC[C@H](NC(=O)N1C/C(=C\c2ccc(Cl)c(Cl)c2)C(=O)/C(=C/c2ccc(Cl)c(Cl)c2)C1)C(=O)N[C@@H](CC(=O)O)C(=O)O | < 4.30 | < 4.30 |  | 
CC(C)C[C@H](NC(=O)[C@H](Cc1ccccc1)NC(=O)c1cnccn1)B(O)O |  |  |  | inhibition (HeLa [6]): Active; inhibition (HeLa [7]): Active
O=C1/C(=C/c2ccc(Cl)c(Cl)c2)CN(C(=O)N[C@@H](Cc2ccccc2)C(=O)N[C@@H](Cc2ccc(O)cc2)C(=O)O)C/C1=C\c1ccc(Cl)c(Cl)c1 | < 4.30 | < 4.30 |  | 
O=C(O)CC[C@H](NC(=O)N1C/C(=C\c2ccc(Cl)c(Cl)c2)C(=O)/C(=C/c2ccc(Cl)c(Cl)c2)C1)C(=O)O | < 4.30 | < 4.30 | inactive | 
O=C1/C(=C/c2ccc(Cl)c(Cl)c2)CN(C(=O)N[C@@H](Cc2ccccc2)C(=O)O)C/C1=C\c1ccc(Cl)c(Cl)c1 | 5.82 | 6.49 | Active | inhibition [8]: inactive; pIC50 [2]: 5.18; inhibition (HeLa [6]): Active; pIC50 [3]: 5.32; Activity [9]: Non-toxic; pIC50 [5]: 5.21; inhibition (HeLa [7]): Active; Activity (ME-180): Dose-dependent effect; inhibition [10]: inactive; Activity (SiHa): Dose-dependent effect
N=C(N)NCCC[C@H](NC(=O)N1C/C(=C\c2ccc(Cl)c(Cl)c2)C(=O)/C(=C/c2ccc(Cl)c(Cl)c2)C1)C(=O)N[C@@H](CCCCN)C(=O)O | < 4.30 | < 4.30 |  | 
O=C1/C(=C/c2ccc(Cl)c(Cl)c2)CN(C(=O)N[C@@H](Cc2ccc(O)cc2)C(=O)O)C/C1=C\c1ccc(Cl)c(Cl)c1 | 5.00 | 5.00 | Active | pIC50 [2]: 5.08; pIC50 [3]: 5.38; pIC50 [5]: < 5.00
N=C(N)NCCC[C@H](NC(=O)[C@H](CCCCN)NC(=O)N1C/C(=C\c2ccc(Cl)c(Cl)c2)C(=O)/C(=C/c2ccc(Cl)c(Cl)c2)C1)C(=O)O | < 4.30 | < 4.30 |  | 
CN1C/C(=C\c2ccc(B(O)O)cc2)C(=O)/C(=C/c2ccc(B(O)O)cc2)C1 | 5.05 | 5.10 |  | 

— ChEMBL document CHEMBL1649417, “α,β-Unsaturated carbonyl system of chalcone-based derivatives is responsible for broad inhibition of proteasomal activity and preferential killing of human papilloma virus (HPV) positive cervical cancer cells” (J Med Chem, 2011)
